From PMC7501995 (Cell metabolism, 2020)
“Also recorded” adds a separate entry of the source.

Key:
db/db mice [1] = test: Hyperinsulinemic-euglycemic clamp in db/db mice; type: in vivo, mouse
Method in brief: (§1)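 Lean C57BL/6J or db/db mice given a jugular vein catheter 5–6 days beforehand; treated with test compound and fasted overnight. 2 h hyperinsulinemic-euglycemic clamp run in awake mice with human insulin (150 mU/kg prime, then 2.5 mU/kg/min). Tissue uptake in gastrocnemius and epididymal WAT from 2-[14C]DG-6-phosphate, separated by ion-exchange, and the plasma 2-[14C]DG profile. n = 5–6 mice/group.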

L-type calcium channels = test: Calcium channel blockade; details: in contrast to verapamil
[2] = Plasma concentration and oral bioavailability in mice; type: in vivo, mouse
[3] = tested on: primary mouse hepatocytes; test: Gene expression by qRT-PCR in primary hepatocytes; type: cell-based
Method in brief: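 Primary hepatocytes from male C57BL/6J, liver-specific glucagon receptor knockout or Txnip-deficient mice, seeded on collagen at 3×10^5 cells/well in serum-free DMEM. After 4 h attachment, medium changed and cells given varying test compound concentrations for 24 h. Pck1/G6pc read in the presence of glucagon. mRNA quantified by qRT-PCR; n = 3 for knockout hepatocytes.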

C57BL/6J mice [4] = test: Oral administration in drinking water to wild-type C57BL/6J mice; type: in vivo, mouse
[5] = tested on: human islet gene expression; test: RNA sequencing of human islets; type: cell-based; details: 25 mM glucose, 1 μM
Method in brief: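 Human islets (IIDP; same-donor controls) held overnight at 5 mM glucose, then 24 h at 25 mM glucose with or without 1 µM test compound. RNA extracted with miRNeasy. Libraries prepared as TruSeq stranded mRNA and sequenced single-end at about 43 million reads/sample.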

[6] = Off-target liability panel; details: currently available panel
[7] = tested on: TXNIP expression in human islets; type: cell-based
Method in brief: (§2)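 INS-1 cells, C57BL/6J mouse islets (collagenase XI-isolated) or human islets (at least three donors, same-donor controls) kept overnight in 5 mM glucose RPMI 1640. Then incubated 24 h in 25 mM glucose RPMI 1640 with or without 1 µM test compound. TXNIP and related mRNAs measured by qRT-PCR; n = 6 (INS-1) or 3 (mouse islets) independent experiments.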

C57BL/6J mice [8] = test: Hyperinsulinemic-euglycemic clamp in lean C57BL/6J mice; type: in vivo, mouse
Method in brief: as §1

[9] = tested on: C57BL/6J mice rendered diabetic by multiple low-dose STZ; test: Multiple low-dose STZ-induced diabetes in C57BL/6J mice; type: in vivo, mouse
[10] = tested on: TXNIP mRNA expression in INS-1 cells; test: TXNIP mRNA expression by qRT-PCR in INS-1 cells; type: cell-based; details: rat INS-1 cells, 25 mM glucose, 1 μM, 24 h, qPCR
Method in brief: as §2

[11] = tested on: primary mouse hepatocytes; test: Hepatocyte glucose output; type: cell-based
Method in brief: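 Hepatocytes were isolated from male C57BL/6J, liver-specific GcgR-knockout or Txnip-deficient mice and plated on collagen at 3 × 10^5 cells/well in serum-free DMEM. After 4 h attachment, they were treated 24h with graded test-compound concentrations. For the last 6h, cells were washed twice in PBS and placed in serum-, glucose- and phenol red-free DMEM, with or without lactate (10 mM) and/or glucagon (100 nM). Medium glucose was read colorimetrically and normalized to total protein; n = 3–4 mice.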

[12] = tested on: TXNIP protein levels in INS-1 cells; test: TXNIP protein immunoblotting in INS-1 cells; type: cell-based, rat; details: 24h
Method in brief: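 Rat INS-1 beta-like cells were grown at 37°C in humidified 5% CO2. Whole-cell protein extracts were prepared and protein was quantified by BCA assay. Equal protein amounts were loaded per lane for TXNIP immunoblotting.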

[13] = Cellular cytotoxicity assay; type: cell-based; details: in vitro
db/db mice [14] = test: Oral treatment of obese, diabetic db/db mice; type: in vivo, mouse
TXNIP-deficient mice = test: SRI-37330 treatment of TXNIP-deficient mice; type: in vivo, mouse
[15] = tested on: TXNIP expression in primary mouse islets; test: TXNIP expression by qPCR in primary mouse islets at high glucose; type: cell-based; details: 25 mM glucose, 1 μM, 24 h
Method in brief: as §2

[16] = C57BL/6J mice, oral 100 mg/kg/day
[17] = livers of treated C57BL/6J mice
[18] = male C57BL/6J mice, oral 100 mg/kg/day, 3 weeks

Which results are given for CS(=O)(=O)NCC1CCCN(c2ncnc3ccc(C(F)(F)F)cc23)C1 (centres unmarked) [SRI-37330, N-((1-(6-(trifluoromethyl)quinazolin-4-yl)piperidin-3-yl)methyl)methanesulfonamide]?
basal hepatic glucose production (db/db mice [1]): significantly lower basal hepatic glucose production; glucose infusion rate (db/db mice [1]): not significantly different; hepatic insulin action (db/db mice [1]): not significantly different; insulin-stimulated glucose uptake in skeletal muscle (db/db mice [1]): remained unchanged; insulin-stimulated glucose uptake in white adipose tissue (db/db mice [1]): remained unchanged; calcium channel blocker activity (L-type calcium channels): not a calcium channel blocker; average plasma concentration ([2]; mice, 100 mg/kg/day in the drinking water): 5 µmol/L; oral bioavailability ([2]; mouse, in vivo, po): orally bioavailable; effect on glucagon-induced expression of Pck1 and G6pc ([3]; primary hepatocytes of liver-specific glucagon receptor knockout mice (GcgR−/−L)): completely blunted; glucagon-induced expression of Pck1 and G6pc ([3]; primary hepatocytes of wild-type C57BL/6J mice, 5 μM, 24h): inhibited; TXNIP signaling genes in primary hepatocytes or livers ([3]; primary hepatocytes or livers of treated mice): not affected; fasting blood glucose (C57BL/6J mice [4]; [16]): slightly, but significantly lower; fasting serum glucagon (C57BL/6J mice [4]; [16]): lower; fasting serum insulin (C57BL/6J mice [4]; [16]): unchanged; non-fasting blood glucose (C57BL/6J mice [4]; C57BL/6J mice, oral 100 mg/kg/day, within 3 days, persisted 3 weeks): small but significant decrease in blood glucose levels; insulin tolerance test (ITT) (C57BL/6J mice [4]; C57BL/6J mice, oral 100 mg/kg/day, 1 U/kg insulin i.p.): remained unaltered; intraperitoneal glucose tolerance test (GTT) (C57BL/6J mice [4]; C57BL/6J mice, oral 100 mg/kg/day, 3 g/kg glucose i.p. after 4 h fast): consistently and significantly improved glucose tolerance; blood glucose during insulin-induced hypoglycemia (C57BL/6J mice [4]; fasting mice, 15 min after insulin bolus 1 U/kg): able to maintain their blood glucose levels equally well to untreated controls; fatty liver (liver histology) (C57BL/6J mice [4]; lean mice): did not lead to any fatty liver; liver expression of Pck1 and G6pc (C57BL/6J mice [4]; [17]): lower expression; liver glycogen content (C57BL/6J mice [4]; [17]): higher glycogen content; tolerability (C57BL/6J mice [4]; male C57BL/6J mice, oral 100 mg/kg/day in drinking water, 3 weeks): well tolerated; body weight (C57BL/6J mice [4]; [18]): no change in body weight; gross abnormalities in organs at sacrifice (C57BL/6J mice [4]; [18]): no gross abnormalities in any organs; safety profile in vivo (C57BL/6J mice [4]; mouse, in vivo): excellent safety profile in vivo; liver and serum triglyceride levels (C57BL/6J mice [4]; treated C57BL/6J mice): lower liver and serum triglyceride levels; liver transaminase levels (C57BL/6J mice [4]; treated C57BL/6J mice): did not cause any elevation in liver transaminase levels; BCL2L1 expression ([5]; confirmed by qRT-PCR): upregulated; CTGF expression ([5]; confirmed by qRT-PCR): upregulated; IGF-1R expression ([5]; confirmed by qRT-PCR): upregulated; MAFA expression ([5]; confirmed by qRT-PCR): upregulated; MLXIPL expression ([5]; confirmed by qRT-PCR): downregulated; NLRP1 expression ([5]; confirmed by qRT-PCR): lower expression; general transcription ([5]; three donors, 24 h, RNA sequencing): does not inhibit general transcription; off-target liabilities [6]: lack of off-target liabilities; expression of other arrestin genes ARRB1 and ARRDC3 and of thioredoxin ([7]; human islets, qRT-PCR, negative controls): not affected; TXNIP expression in the context of high glucose ([7]; isolated human islets, 25 mM glucose, 1 μM, 24 h): significantly inhibit TXNIP expression; glucose infusion rates (C57BL/6J mice [8]; lean C57BL/6J mice): comparable between groups; hepatic insulin action (C57BL/6J mice [8]; lean C57BL/6J mice): comparable between groups; insulin-stimulated glucose uptake in white adipose tissue (C57BL/6J mice [8]; lean C57BL/6J mice, epididymal): comparable between groups; insulin-stimulated glucose uptake in skeletal muscle (C57BL/6J mice [8]; lean C57BL/6J mice, gastrocnemius): comparable between groups; basal hepatic glucose production (C57BL/6J mice [8]; lean awake C57BL/6J mice): significantly downregulated; insulin sensitivity (C57BL/6J mice [8]; lean awake C57BL/6J mice): no alteration in insulin sensitivity; urine glucose, fold lower than in untreated or empagliflozin-treated animals ([9]; STZ mice): more than 10 fold; blood glucose control compared to metformin or empagliflozin ([9]; STZ mice, drinking water): slightly better blood glucose control than metformin or empagliflozin; body weight at the end of the experiment ([9]; STZ mice, vs untreated): higher body weight; fasting blood glucose ([9]; STZ mice, vs untreated): lower fasting blood glucose; fasting serum insulin ([9]; STZ mice, vs untreated): higher; also recorded: almost two-fold elevation; serum triglycerides ([9]; STZ mice, only treatment with this effect): significantly lower serum triglycerides; fasting serum glucagon, fold lower than untreated ([9]; STZ-diabetic mice): 3.6 fold; effectiveness by oral gavage twice a day ([9]; STZ-induced diabetes, gavage 12 h apart): confirmed its effectiveness in obesity- as well as STZ-induced diabetes; dose-dependence of glucose lowering ([9]; oral gavage twice a day): dose-dependence of the glucose-lowering effects; TXNIP expression in the context of high glucose [10]: significantly inhibit TXNIP expression; hepatocyte glucose output ([11]; GcgR−/−L hepatocytes, glucagon present): no longer able to inhibit hepatocyte glucose output or cAMP production; glucose output ([11]; primary hepatocytes of TXNIP-deficient mice, glucagon present): maintained its ability to block glucose output and glucagon-induced cAMP production; basal or stimulated glucose output in the absence of glucagon ([11]; wild-type primary hepatocytes, 24h, no substrate or lactate): did not affect basal or stimulated glucose output; TXNIP protein levels [12]: inhibited TXNIP protein levels in a dose-dependent manner; cytotoxicity [13]: no cytotoxicity; hepatic steatosis (liver histology) (db/db mice [14]; db/db mice): dramatically improved the severe steatosis; alpha cell mass (db/db mice [14]; db/db mice, islet morphometry): small, but significant decline in alpha cell mass; alpha cell number (db/db mice [14]; db/db mice, islet morphometry): clear trend towards lower alpha cell number; beta cell mass and number (db/db mice [14]; db/db mice, islet morphometry): remained unchanged; fasting blood glucose (db/db mice [14]; db/db mice, oral): significantly downregulated; fasting serum glucagon (db/db mice [14]; db/db mice, oral): significant downregulate; fasting serum insulin (db/db mice [14]; db/db mice, oral): remained unchanged; body weight (db/db mice [14]; db/db mice, oral, 4 weeks): did not affect body weights; non-fasting blood glucose (db/db mice [14]; db/db mice, oral, 4 weeks): decreased significantly within 3 days of starting SRI-37330 treatment and returned to euglycemic levels; effectiveness by oral gavage twice a day (db/db mice [14]; obesity-induced diabetes, gavage 12 h apart): confirmed its effectiveness in obesity- as well as STZ-induced diabetes; glucose homeostasis and serum glucagon (TXNIP-deficient mice): no longer able to further improve glucose homeostasis or lower serum glucagon levels; serum glucagon levels (TXNIP-deficient mice): even elevated; TXNIP expression in the context of high glucose [15]: significantly inhibit TXNIP expression
